Here are results for one compound from ChEMBL document CHEMBL4732104, “Discovery of bardoxolone derivatives as novel orally active necroptosis inhibitors” (Eur J Med Chem, 2021).

Experiment [1] relates to HT-29. The experiment can be described thus: Protection against TNFalpha/SM-164 (TS)-induced apoptosis in human HT-29 cells assessed as increase in cell viability at 0.5 to 10 uM measured after 20 hrs by celltiter-glo luminescent cell viability assay. The format is functional, cell-based. As to conditions: dose 0.5-10 µM. In a few lines:
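HT-29 cells exposed to agent across concentrations, then TNF-α and Smac mimetic (TS) for 20 h. CellTiter-Glo viability, mean ± S.D. of three independent experiments.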
Background: Cellular ATP, detected with luciferase, serves as a proxy for viable cell number.

In experiment [2] the test system is HT-29. The experiment can be described thus: Anti-necroptotic activity in human HT-29 cells assessed as inhibition of TNFalpha/SM-164/Z-VAD-fmk (TSZ)-induced necroptosis by measuring increase in cell viability at 10 uM measured after 12 hrs in presence of RIPK1/3 inhibitor TAK632 by celltiter-glo luminescent cell viability assay. The format is functional, cell-based. A digest of the protocol: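 HT-29 cells exposed to test agent combined with a second necroptosis inhibitor, then stimulated with TSZ for 12 h to assess synergy. Viability read by CellTiter-Glo luminescence.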

The test system of a further experiment is Rattus norvegicus. The experiment can be described thus: Neuroprotective activity in middle cerebral artery occlusion-induced Sprague-Dawley rat model of ischemia-reperfusion injury assessed as reduction in cerebral infarct volume at 100 mg/kg by TTC staining based microscopic analysis relative to control. Format: functional. Details: scale not given: the % may be the effect or the level left. A digest of the protocol: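 Rats: left MCA blocked by monofilament via internal carotid under chloral hydrate (300 mg/kg i.p.), 2 h occlusion, 24 h reperfusion. Groups sham, vehicle, compound 100 mg/kg, nimodipine 1 mg/kg given orally beforehand. Brains cut in 2 mm coronal slices, TTC-stained; unstained area as percent of whole brain area; n = 6.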

Experiment [3] has as its target Heat shock protein HSP90 (Homo sapiens) (UniProt P07900+P08238). The experiment in a line: Inhibition of HSP90 in TNFalpha/SM-164/Z-VAD-fmk (TSZ)-induced human HT-29 cells assessed as reduction in RIPK1-RIPK3 necrosome formation at 10 uM measured after 6 hrs by Western blot analysis. The format is cell-based. A digest of the protocol: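 HT-29 cells given agent (10 μM) or DMSO for 6 h under TSZ. Lysed in NP-40 buffer with PMSF, protease inhibitors, β-glycerophosphate, NaF and Na3VO4. Anti-RIPK1 immunoprecipitation overnight at 4 °C, protein A/G capture overnight. Eluates boiled in SDS buffer and resolved on 10% gels for immunoblot.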

Experiment [4] relates to HT-29. The experiment in a line: Anti-necroptotic activity in human HT-29 cells assessed as inhibition of TNFalpha/SM-164/Z-VAD-fmk (TSZ)-induced necroptosis by measuring increase in cell viability measured after 12 hrs by celltiter-glo luminescent cell viability assay. The format is functional, cell-based. In a few lines: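 HT-29 cells pretreated with test agent across a concentration range, then TNF-α (20 ng/mL), Smac mimetic (10 nM) and z-VAD-fmk (20 μM) for 12–16 h. CellTiter-Glo viability. EC50 ± SD from at least three independent experiments.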

The source made the active and inactive calls. The calls are words filed in the database; no cut-off is given here.

One may read the EC50 as the concentration needed to bring the measured effect to its halfway point.

Regarding `CC1(C)CC[C@]2(C(=O)n3cnc(-c4cccnc4)c3)CC[C@]3(C)[C@H](C(=O)C=C4[C@@]5(C)C=C(C#N)C(=O)C(C)(C)[C@@H]5CC[C@]43C)[C@@H]2C1`, the result in the experiment with HT-29 [1] was Active. For the same compound, the inhibition entry (in the experiment with HT-29 [2]; in experiment [3]) was “Active” each time. In addition, the Activity with Rattus norvegicus is 22.8%. Moreover, in the experiment on HT-29 [4], the inhibition entry was “Dose-dependent effect”. The EC50 in the experiment with HT-29 [4] (HT-29, 12 h) worked out at 310 nM.
